# RGS4 inh = inhibitors of human RGS4; P49798; HEK293 M3R/RGS4 inducible, Fluo-4 calcium flux; stronger effect = higher value; triggered by carbachol at its EC20; actives 0.45% (n = 310,000); AID 463165; B-score at 10 µM;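 active = B-score, a plate-corrected calcium signal, over three deviations above library mean, with baseline fluorescence within five deviations of library mean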;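 also: RGS4 expression induced by doxycycline in cells with stable M3 receptor; B-score is computed from the integrated fluorescence ratio over baseline after carbachol; higher B-score means a larger calcium signal and so more RGS4 inhibition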
# Target sequence (P49798 whole entry, looked up): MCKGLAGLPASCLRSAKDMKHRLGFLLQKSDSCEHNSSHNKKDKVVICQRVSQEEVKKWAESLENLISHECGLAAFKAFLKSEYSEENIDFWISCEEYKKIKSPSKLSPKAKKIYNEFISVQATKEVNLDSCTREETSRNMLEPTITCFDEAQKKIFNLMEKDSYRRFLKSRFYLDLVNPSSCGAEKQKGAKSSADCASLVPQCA
# RGS4 pot = RGS4 potentiation or activation. HEK293 M3R/inducible RGS4, carbachol calcium flux Fluo4; stronger effect = lower value. B-score at 10 µM. actives 0.92% (n = 310,000);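 active = B-score of the integrated calcium signal more than 4 SD below the library mean, with starting fluorescence not abnormally high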;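 also: negative B-score means reduced calcium response which marks RGS4 activation or potentiation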
#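 Test system: HEK293 cells with stable M3R and inducible RGS4; also added: carbachol at ECmax as muscarinic agonist stimulus; schedule: dye loading 30 min 37 °C, buffer rest 30 min RT; technique: kinetic calcium fluorescence imaging with Fluo4-AM dye, 2 µM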
# MrgX1 ag = agonists of human MrgX1 receptor; actives 0.44% (n = 310,000); AID 588627; MrgX1-HEK293 cells, Fluo-4 calcium fluorescence, agonist mode; stronger effect = higher value; B-score at 10 µM; Q96LB2;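 active = calcium response B-score plate-corrected fluorescence ratio at least 3 library SD, with starting fluorescence B-score inside 5 SD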
#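 Material: HEK293 cells stably expressing human MrgX1 receptor | Quantity: 15,000 cells per well | Times: Cells plated overnight, dye loaded 0.5 h 37 °C, 0.5 h room temperature | Measured by: Kinetic Fluo-4 NW fluorescence of intracellular calcium | Control set: Positive and negative controls per plate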
# MrgX1 antag = blocks BAM8-22 activation of human MrgX1 receptor | AID 588676 | MRGX1-HEK293 calcium flux, Fluo-4, BAM8-22 antagonism; stronger effect = lower value | actives 1.3% (n = 310,000) | B-score at 10 µM | Q96LB2;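 active = calcium-response B-score plate-corrected more than 3 library SD below zero, starting fluorescence within 5 deviations, no agonist response on first addition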;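 also: peak minus trough fluorescence over baseline after final BAM8-22 challenge near maximal dose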
# MrgX1 allo act = human MrgX1 positive allosteric modulation, primary screen; MrgX1-HEK293, Fluo-4 calcium flux, FDSS; stronger effect = higher value; B-score at 10 µM; actives 0.63% (n = 310,000);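 active = plate-corrected calcium response at least 3 library SD above typical, normal starting fluorescence, not activating the receptor alone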;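 also: compound read alongside a low EC10 to EC30 dose of BAM8-22 agonist; peak minus trough fluorescence over baseline measured at the second addition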
# RGS4 inh valid = validation of RGS4 inhibitors; actives 65% (n = 1,700); AID 492999; HEK293 M3R/RGS4, carbachol calcium Fluo-4 fluorescence; carbachol added at its EC20; 0 = buffer wells, 100 = carbachol control; calcium response, % at 10 µM; shares compounds with RGS4 inh;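 active = duplicate-averaged calcium response above the buffer-only control mean plus 5 SD of those controls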;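 also: integrated fluorescence ratio F max minus min over baseline F0; higher response in RGS4-induced cells means RGS4 inhibition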
# M3R Ca ctr = non-induced cell nonspecific activity of RGS4 inhibitors. shares compounds with RGS4 inh. HEK293 M3R non-induced, carbachol calcium Fluo-4; submaximal (EC20) carbachol stimulus; buffer wells 0%, carbachol control wells 100%. activity (percent), % at 10 µM. actives 20% (n = 1,900); call rule not given here;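 also: RGS4 induction absent so cells express M3R without RGS4; higher means more calcium signal and flags a non-specific hit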
# M3R basal Ca ctr = second counter-screen for RGS4 inhibitors: non-induced cells without carbachol. shares compounds with RGS4 inh. HEK293 M3R/RGS4 non-induced, Fluo-4 calcium, no carbachol; normalised: buffer wells 0%, carbachol wells 100%. calcium response (agonist-mode artifact), % at 10 µM. actives 22% (n = 1,900). AID 493001;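 active = duplicate-averaged calcium rise in uninduced cells above buffer wells' mean plus 5 SD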
# Hits are given with their value; . = inactive; / = not tested or not shown. Shown are actives, neighbours in structure and some others; about 3.5% of the full set was active somewhere.
SMILES,RGS4 inh,RGS4 pot,MrgX1 ag,MrgX1 antag,MrgX1 allo act,RGS4 inh valid,M3R Ca ctr,M3R basal Ca ctr
CCOC(=O)c1c(-c2ccc(C)o2)csc1NC(=S)NC(=O)N(C)C,21,.,.,.,.,.,.,.
Cc1cc(N=Cc2c(O)ccc3cc(Br)ccc23)no1,9.9,.,.,.,.,.,.,24%
O=C(NCC1CC1)c1cc(-c2ccccc2)nn1CC1CC(c2cccnc2)=NO1 (stereo not given),.,.,.,.,.,/,/,/
CSc1ccc(NC(=O)NCc2cccnc2)cc1,.,.,.,.,.,/,/,/
O=[N+]([O-])c1ccc(-c2nn(-c3ccccc3)cc2/C=N/n2c(-c3ccncc3)n[nH]c2=S)cc1,.,.,.,.,.,.,.,.
Cc1cc(C)cc(N(CC(=O)Nc2ccc(C(F)(F)F)cc2)S(=O)(=O)c2c(C)[nH]c(=O)[nH]c2=O)c1,6.49,.,.,.,.,.,.,.
O=C(/C=C/c1ccc([N+](=O)[O-])cc1)c1cccs1,11.9,.,.,.,.,8.0%,37.5%,.
CCOc1cc(/C=C2\COc3ccccc3C2=O)cc(Br)c1OCC(=O)N(C)C,8.3,.,.,.,.,27%,.,.
Cc1ccc(-n2nc3c(=O)n(CC(=O)NCCc4cccs4)nc(C)c3c2C)cc1,.,.,.,.,.,.,.,.
CCCOc1ccc(C(=O)NCc2ccco2)cc1,.,.,.,.,.,/,/,/
O=C(Nc1nc(-c2cccs2)cs1)c1ccc(Cl)cc1,.,.,.,.,.,/,/,/
CCC(C(=O)NC1CCCCC1)n1c2ccccc2c2nc(=O)cc(C)n21 (stereo not given),.,.,.,.,.,/,/,/
O=C(CCN1CCN(C(=O)c2ccccc2)CC1)c1ccc(Br)cc1,6,.,.,.,.,.,.,10%
N#C/C(=C/c1ccccc1)C(=O)NCc1ccccc1,.,.,.,.,.,/,/,/
COc1cc(C(=O)Nc2nnc(SC)s2)c([N+](=O)[O-])cc1OC,.,.,.,.,.,/,/,/
COc1ccc2c(c1)OC(c1ccccc1)(C(F)(F)F)NC2=O (stereo not given),.,.,.,.,.,/,/,/
COC(=O)c1nc2cc3c(cc2c(C)c1C(=O)OC)OCO3,.,.,.,.,.,/,/,/
Cc1ccc(-c2c(C(=O)N/N=C/c3ccc(OC(C)C)cc3)nnn2-c2nonc2N)cc1,9.01,.,.,.,.,27.5%,43.0%,.
Cc1nnc(N/N=C/c2cc([N+](=O)[O-])c(N3CCC(C)CC3)cc2N2CCC(C)CC2)n1N,4.9,.,.,.,.,9.5%,36%,.
COc1ccc2[nH]c(=O)c(CN(Cc3ccccc3)Cc3nnnn3CC3CCCO3)cc2c1 (stereo not given),.,.,.,.,.,/,/,/
O=c1[nH]c(/C=C/c2ccccc2)c([N+](=O)[O-])c(=O)[nH]1,5.7,.,.,.,.,22.5%,.,.
COc1cc2c(cc1OC)C(SC)=NC(C)(C)C2,.,.,.,.,.,/,46%,.
CC1=C(C(=O)c2ccccc2)C(c2cccc([N+](=O)[O-])c2)NC(=S)N1 (stereo not given),10,.,.,.,.,23%,33%,.
CC(C)(C)c1ccc(OCC(=O)NNC(=O)CCc2ccccc2)cc1,.,.,.,.,.,/,/,/
CNC(=O)C(=O)NCC1CCCN1S(=O)(=O)c1cccs1 (stereo not given),.,.,.,.,.,/,/,/

# Screening results deposited in PubChem by Johns Hopkins Ion Channel Center.
